Measured values as given in ChEMBL document CHEMBL3792308, “Synthesis and Evaluation of 2,6-Modified Purine 2'-C-Methyl Ribonucleosides as Inhibitors of HCV Replication” (ACS Med Chem Lett, 2016).
Calls of active or inactive are those of the source. The calls are words filed in the database; no cut-off is given here.

Experiments:
[1] = Inhibition of host RNA polymerase 2 (unknown origin); design: species or system Homo sapiens
Outline: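 Host RNA polymerase II inhibition assay with the nucleoside triphosphate tested at concentrations up to 100 μM. α-Amanitin was included as the positive control.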

[2] = Drug level in human HuH7 cells treated with (2R,3R,4R,5R)-2-(6-amino-2-fluoro-9H-purin-9-yl)-5-(hydroxymethyl)-3-methyltetrahydrofuran-3,4-diol at 50 uM after 4 hrs by LC-MS/MS analysis; format: ADME, cell-based; conditions: huh-7, 4 h
Outline: (§1)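 Huh7 cells incubated with 50 μM compound for 4 h at 37 °C, then washed with phosphate-buffered saline. Intracellular metabolites extracted with 70% ice-cold methanol in water and identified by LC–MS/MS, with nucleoside mono-, di- and triphosphate levels quantified.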

Homo sapiens = species: Homo sapiens; test: Inhibition of host RNA polymerase 2 (unknown origin) up to 100 uM
Outline: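 Host RNA polymerase II was tested with nucleoside triphosphate up to 100 μM. α-Amanitin served as the positive control.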

[3] = Inhibition of HCV C-terminal his-tagged NS5B delta21 RNA dependent RNA polymerase assessed as inhibition of full-length 20mer RNA product formation after 120 mins by PAGE method in presence of 32P-radiolabeled GpG primer; design: species or system Hepacivirus hominis
Outline: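 HCV NS5B polymerase RNA synthesis on a 20mer RNA template, run with increasing triphosphate concentrations up to 100 μM. Products resolved to follow incorporation and pausing sites opposite template uridines.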

[4] = biological target: DNA-directed RNA polymerase, mitochondrial (Homo sapiens) (UniProt O00411); test: Activity at human mitochondrial RNA polymerase assessed as compound incorporation into RNA up to 100 uM relative to ATP
Chain of DNA-directed RNA polymerase, mitochondrial (Homo sapiens) (O00411 whole entry): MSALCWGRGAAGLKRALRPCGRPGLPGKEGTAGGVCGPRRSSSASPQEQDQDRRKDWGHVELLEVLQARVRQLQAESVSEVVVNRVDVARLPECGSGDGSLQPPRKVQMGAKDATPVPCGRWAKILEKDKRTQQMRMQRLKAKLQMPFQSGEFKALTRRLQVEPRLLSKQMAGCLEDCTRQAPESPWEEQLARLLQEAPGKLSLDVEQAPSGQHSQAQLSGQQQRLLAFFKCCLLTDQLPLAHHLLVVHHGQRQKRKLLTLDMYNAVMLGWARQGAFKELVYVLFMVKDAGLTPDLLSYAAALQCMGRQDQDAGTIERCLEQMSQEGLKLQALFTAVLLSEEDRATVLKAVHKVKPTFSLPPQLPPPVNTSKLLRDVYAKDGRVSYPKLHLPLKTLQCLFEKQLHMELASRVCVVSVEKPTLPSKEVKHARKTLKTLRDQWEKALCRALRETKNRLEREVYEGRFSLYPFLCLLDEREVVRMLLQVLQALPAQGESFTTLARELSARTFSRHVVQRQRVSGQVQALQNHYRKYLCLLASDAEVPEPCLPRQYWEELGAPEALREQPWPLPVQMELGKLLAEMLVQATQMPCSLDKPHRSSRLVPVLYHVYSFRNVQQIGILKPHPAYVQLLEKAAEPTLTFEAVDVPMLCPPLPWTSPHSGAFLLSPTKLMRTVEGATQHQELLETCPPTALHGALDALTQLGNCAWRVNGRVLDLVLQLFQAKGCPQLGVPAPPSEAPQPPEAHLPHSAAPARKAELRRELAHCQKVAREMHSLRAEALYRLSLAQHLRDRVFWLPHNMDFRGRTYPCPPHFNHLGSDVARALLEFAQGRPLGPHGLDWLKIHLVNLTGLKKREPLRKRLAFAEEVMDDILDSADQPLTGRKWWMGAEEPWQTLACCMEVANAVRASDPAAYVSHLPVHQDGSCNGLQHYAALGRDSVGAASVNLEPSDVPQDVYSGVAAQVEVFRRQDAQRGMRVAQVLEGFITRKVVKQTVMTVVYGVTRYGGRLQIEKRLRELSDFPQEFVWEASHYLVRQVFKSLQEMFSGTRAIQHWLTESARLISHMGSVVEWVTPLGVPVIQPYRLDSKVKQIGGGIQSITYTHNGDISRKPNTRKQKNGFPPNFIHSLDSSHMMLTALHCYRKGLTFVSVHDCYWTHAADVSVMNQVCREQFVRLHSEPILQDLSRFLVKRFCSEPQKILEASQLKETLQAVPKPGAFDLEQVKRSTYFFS
Outline: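 Human mitochondrial RNA polymerase (POLRMT) incorporation of nucleoside triphosphate, tested up to 100 μM and expressed as percent incorporation normalized to ATP.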

[5] = Drug level in human HuH7 cells treated with Ethyl((((2R,3R,4R,5R)-5-(6-amino-2-fluoro-9H-purin-9-yl)-3,4-dihydroxy-4-methyltetrahydrofuran-2-yl)methoxy)(phenoxy)phosphoryl)-L-alaninate at 50 uM after 4 hrs by LC-MS/MS analysis; format: ADME, cell-based; conditions: huh-7, 4 h; outline: as §1
[6] = Cytotoxicity against human PBMC after 6 days by trypan blue exclusion assay; format: cell-based; conditions: PBMC (peripheral blood mononuclear cells)
[7] = Drug metabolism in human HuH7 cells assessed as nucleoside diphosphate derivative formation at 50 uM after 4 hrs by LC-MS/MS analysis; format: ADME, cell-based; conditions: huh-7, 4 h; outline: as §1
[8] = Cytotoxicity against human CEM cells after 6 days by trypan blue exclusion assay; format: cell-based; conditions: CEM (CCRF-CEM) cells
Hepatitis C virus = test: Antiviral activity against HCV infected in HuH7 Clone B cells assessed as inhibition of viral replication after 5 days by RT-PCR method; format: functional, organism-based, Hepacivirus hominis; conditions: 120 h
Outline: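 Huh7 cells carrying a subgenomic HCV replicon; HCV RNA extracted and amplified to measure replication inhibition. Tested up to 10 μM, and EC50 and EC90 are reported.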

[9] = Drug metabolism in human HuH7 cells assessed as nucleoside monophosphate derivative formation at 50 uM after 4 hrs by LC-MS/MS analysis; format: ADME, cell-based; conditions: huh-7, 4 h; outline: as §1
[10] = Cytotoxicity against African green monkey Vero cells after 3 days by hemocytometry; format: cell-based; conditions: chlorocebus sabaeus
[11] = Drug metabolism in human HuH7 cells assessed as nucleoside triphosphate derivative formation at 50 uM after 4 hrs by LC-MS/MS analysis; format: ADME, cell-based; conditions: huh-7, 4 h; outline: as §1
[12] = Cytotoxicity against human HuH7 cells infected with HCV assessed as reduction in cellular rRNA level after 96 hrs by qRT-PCR analysis; format: cell-based, Huh-7
Outline: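 Huh7 toxicity was read in the same wells as the replicon assay, by extracting and amplifying cellular rRNA alongside HCV RNA.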

[13] = Drug metabolism in human HuH7 cells assessed as formation of ((2R,3R,4R,5R)-5-(6-amino-2-fluoro-9H-purin-9-yl)-3,4-dihydroxy-4-methyltetrahydrofuran-2-yl)methyl tetrahydro triphosphate at 50 uM after 4 hrs by LC-MS/MS analysis; format: ADME, cell-based; conditions: huh-7, 4 h; outline: as §1
[14] = Drug metabolism in human HuH7 cells assessed as 2'-beta-C-methylguanosine-5'-triphosphate formation at 50 uM after 4 hrs by LC-MS/MS analysis; format: ADME, cell-based; conditions: huh-7, 4 h; outline: as §1
[15] = Drug level in human HuH7 cells treated with 2-Amino-6-[N-(t-butyloxycarbonyl)aminoxy]-9H-(2'-C-methyl-beta-D-ribofuranosyl)-purine at 50 uM after 4 hrs by LC-MS/MS analysis; format: ADME, cell-based; conditions: huh-7, 4 h; outline: as §1
[16] = Drug level in human HuH7 cells treated with Ethyl((((2R,3S,4R,5R)-5-(2-amino-6-(((tert-butoxycarbonyl)amino)oxy)-9H-purin-9-yl)-3,4-dihydroxy-4-methyltetrahydrofuran-2-yl)methoxy)(phenoxy)phosphoryl)-Lalaninate at 50 uM after 4 hrs by LC-MS/MS analysis; format: ADME, cell-based; conditions: huh-7, 4 h; outline: as §1

EC50 (Hepatitis C virus)	EC90 (Hepatitis C virus)	Structure (SMILES)	CC50 at 144 h [6]	CC50 at 144 h [8]	CC50 at 72 h [10]	CC50 at 96 h [12]	other results
–	–	CC[C@H](C)[C@@H]1NC(=O)CNC(=O)[C@@H]2Cc3c([nH]c4cc(O)ccc34)[S+]([O-])C[C@H](NC(=O)CNC1=O)C(=O)N[C@@H](CC(N)=O)C(=O)N1C[C@H](O)C[C@H]1C(=O)N[C@@H]([C@@H](C)[C@@H](O)CO)C(=O)N2 (some centres undefined)	–	–	–	–	IC50 [1]: 0.0025 µM
–	–	C[C@@]1(O)[C@H](O)[C@@H](COP(=O)(O)OP(=O)(O)OP(=O)(O)O)O[C@H]1n1cnc2c(N)nc(F)nc21	–	–	–	–	Drug metabolism [2]: metabolite_detected; inhibition (Homo sapiens): inactive; Ki [3]: 32 µM; Activity [4]: 11%; Drug metabolism [5]: metabolite_detected
2.7 µM	8.3 µM	CCOC(=O)[C@H](C)NP(=O)(OC[C@H]1O[C@@H](n2cnc3c(N)nc(F)nc32)[C@](C)(O)[C@@H]1O)Oc1ccccc1 (some centres undefined)	> 100 µM	> 100 µM	> 100 µM	> 10 µM	Drug metabolism [7]: metabolite_detected; Drug metabolism [9]: metabolite_detected; Drug metabolism [11]: metabolite_detected; Drug metabolism [13]: metabolite_detected
> 10 µM	> 10 µM	C[C@@]1(O)[C@H](O)[C@@H](CO)O[C@H]1n1cnc2c(N)nc(F)nc21	> 100 µM	> 100 µM	> 100 µM	> 10 µM	Drug metabolism [13]: metabolite_detected
0.3 µM	0.9 µM	CCOC(=O)[C@H](C)NP(=O)(OC[C@H]1O[C@@H](n2cnc3c(ONC(=O)OC(C)(C)C)nc(N)nc32)[C@](C)(O)[C@@H]1O)Oc1ccccc1 (some centres undefined)	> 100 µM	39 µM	> 100 µM	> 10 µM	Drug metabolism [14]: metabolite_detected
0.9 µM	8.4 µM	CC(C)(C)OC(=O)NOc1nc(N)nc2c1ncn2[C@@H]1O[C@H](CO)[C@@H](O)[C@@]1(C)O	> 100 µM	> 100 µM	> 100 µM	> 10 µM	Drug metabolism [14]: metabolite_detected
–	–	C[C@@]1(O)[C@H](O)[C@@H](COP(=O)(O)OP(=O)(O)OP(=O)(O)O)O[C@H]1n1cnc2c(=O)[nH]c(N)nc21 [INX-09114]	–	–	–	–	Drug metabolism [15]: metabolite_detected; Drug metabolism [16]: metabolite_detected
